Measured values published in ChEMBL document CHEMBL4665669, “Novel tertiary sulfonamide derivatives containing benzimidazole moiety as potent anti-gastric cancer agents: Design, synthesis and SAR studies” (Eur J Med Chem, 2019).
Activity calls are given as the source filed them. The calls are words filed in the database; no cut-off is given here.

Columns and labels:
HGC-27 [1] = experiment: Anticancer activity against human HGC-27 cells assessed as inhibition of cell proliferation after 48 hrs by MTT assay; format: functional, cell-based
Summary of the method: (§1)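 MTT assay with 48 h compound exposure. MTT solution was then added and incubated 4 h at 37 °C, the supernatant discarded and formazan dissolved in DMSO, with absorbance read at 490 nm. IC50 values were calculated from three independent experiments, reported as mean SD.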

SGC-7901 [2] = experiment: Anticancer activity against human SGC-7901 cells assessed as inhibition of cell proliferation after 48 hrs by MTT assay; format: functional, cell-based; summary of the method: as §1
MGC-803 [3] = experiment: Cell cycle arrest in human MGC-803 cells assessed as accumulation at G2/M phase at 0.5 to 1.5 umol/L after 48 hrs by RNase/propidium iodide staining based flow cytometry; format: functional; details: dose micromol/L 0.5-1.5, time 48.0 hrs
Summary of the method: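 MGC-803, SGC-7901 and HGC-27 cells were seeded in 6-well plates and treated 48 h with compound or DMSO. Cells were then harvested and fixed in 70% cold ethanol at 4 °C for 8 h, and cell-cycle phase distribution was quantified by flow cytometry.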

HGC-27 [4] = experiment: Cell cycle arrest at G2 phase in human HGC-27 cells assessed as downregulation of Cyclin B level at 0.5 to 1.5 umol/L after 48 hrs by Western blot analysis; format: functional, cell-based; details: dose micromol/L 0.5-1.5, time 48.0 hrs
Summary of the method: (§2)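 Western blot. Cells were treated with compound concentrations or DMSO for 48 h, then lysed, and lysates were denatured, run on SDS-PAGE and transferred to nitrocellulose. After blocking in 5% skimmed milk, membranes were incubated with primary antibodies at 4 °C for 8 h, then secondary antibodies, with ECL detection.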

SGC-7901 [5] = experiment: Cell cycle arrest at M phase in human SGC-7901 cells assessed as upregulation of p-Histone-3 level at 0.5 to 1.5 umol/L after 48 hrs by Western blot analysis; format: functional, cell-based; details: dose micromol/L 0.5-1.5, time 48.0 hrs; summary of the method: as §2
HGC-27 [6] = experiment: Inhibition of Ras/Raf/MEK/ERK signalling pathway in human HGC-27 cells assessed as decrease in c-Raf phosphorylation after 48 hrs by Western blot analysis; format: cell-based; details: dose micromol/L 0.5-1.5, time 48.0 hrs
Summary of the method: (§3)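 Cells treated with graded concentrations or DMSO for 48 h, then harvested and lysed. Lysates denatured, resolved by SDS-PAGE and transferred to nitrocellulose. Membranes blocked with 5% skimmed milk and probed with primary antibodies at 4 °C for 8 h, then with secondary antibodies. Bands detected by ECL.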

HGC-27 [7] = experiment: Inhibition of Ras/Raf/MEK/ERK signalling pathway in human HGC-27 cells assessed as decrease in ERK1/2 phosphorylation after 48 hrs by Western blot analysis; format: cell-based; details: dose micromol/L 0.5-1.5, time 48.0 hrs; summary of the method: as §3
MGC-803 [8] = experiment: Inhibition of Ras/Raf/MEK/ERK signalling pathway in human MGC-803 cells assessed as downregulation of FoxO3a expression at 0.5 to 1.5 umol/L after 48 hrs by Western blot analysis; format: cell-based; details: dose micromol/L 0.5-1.5, time 48.0 hrs; summary of the method: as §3
HGC-27 [9] = experiment: Inhibition of Ras/Raf/MEK/ERK signalling pathway in human HGC-27 cells assessed as downregulation of FoxO3a expression at 0.5 to 1.5 umol/L after 48 hrs by Western blot analysis; format: cell-based; details: dose micromol/L 0.5-1.5, time 48.0 hrs; summary of the method: as §3
MGC-803 [10] = experiment: Inhibition of Akt/mTOR signalling pathway in human MGC-803 cells assessed as decrease in mTOR phosphorylation at Ser2448 residue at 0.5 to 1.5 umol/L after 48 hrs by Western blot analysis; format: cell-based; details: dose micromol/L 0.5-1.5, time 48.0 hrs; summary of the method: as §3
SGC-7901 [11] = experiment: Inhibition of Akt/mTOR signalling pathway in human SGC-7901 cells assessed as decrease in mTOR phosphorylation at Ser2448 residue at 0.5 to 1.5 umol/L after 48 hrs by Western blot analysis; format: cell-based; details: dose micromol/L 0.5-1.5, time 48.0 hrs; summary of the method: as §3
MGC-803 [12] = experiment: Anticancer activity against human MGC-803 cells assessed as cell growth at 0.5 to 1.5 umol/L after 48 hrs by MTT assay relative to control; format: functional; details: dose micromol/L 0.5-1.5
SGC-7901 [13] = experiment: Induction of apoptosis in human SGC-7901 cells assessed as increase in nucleus concentration at 0.5 to 1.5 umol/L after 48 hrs by imaging analysis; format: functional, cell-based; details: dose micromol/L 0.5-1.5, time 48.0 hrs
HGC-27 [14] = experiment: Induction of apoptosis in human HGC-27 cells induction of DNA fragmentation at 0.5 to 1.5 umol/L after 48 hrs by imaging analysis; format: functional, cell-based; details: dose micromol/L 0.5-1.5, time 48.0 hrs
MGC-803 [15] = experiment: Induction of apoptosis in human MGC-803 cells assessed as downregulation of Mcl-1 level at 0.5 to 1.5 umol/L after 48 hrs Western blot analysis; format: functional, cell-based; details: dose micromol/L 0.5-1.5, time 48.0 hrs; summary of the method: as §2
MGC-803 [16] = experiment: Induction of apoptosis in human MGC-803 cells assessed as downregulation of Bcl-2 level at 0.5 to 1.5 umol/L after 48 hrs Western blot analysis; format: functional, cell-based; details: dose micromol/L 0.5-1.5, time 48.0 hrs; summary of the method: as §2
MGC-803 [17] = experiment: Induction of apoptosis in human MGC-803 cells assessed as downregulation of c-IAP1 level at 0.5 to 1.5 umol/L after 48 hrs Western blot analysis; format: functional, cell-based; details: dose micromol/L 0.5-1.5, time 48.0 hrs; summary of the method: as §2
HGC-27 [18] = experiment: Induction of apoptosis in human HGC-27 cells assessed as upregulation of NOXA level at 0.5 to 1.5 umol/L after 48 hrs Western blot analysis; format: functional, cell-based; details: dose micromol/L 0.5-1.5, time 48.0 hrs; summary of the method: as §2
HGC-27 [19] = experiment: Induction of apoptosis in human HGC-27 cells assessed as downregulation of Mcl-1 level at 0.5 to 1.5 umol/L after 48 hrs Western blot analysis; format: functional, cell-based; details: dose micromol/L 0.5-1.5, time 48.0 hrs; summary of the method: as §2
HGC-27 [20] = experiment: Induction of apoptosis in human HGC-27 cells assessed as downregulation of c-IAP1 level at 0.5 to 1.5 umol/L after 48 hrs Western blot analysis; format: functional, cell-based; details: dose micromol/L 0.5-1.5, time 48.0 hrs; summary of the method: as §2
HGC-27 [21] = experiment: Induction of apoptosis in human HGC-27 cells assessed as downregulation of XIAP level at 0.5 to 1.5 umol/L after 48 hrs Western blot analysis; format: functional, cell-based; details: dose micromol/L 0.5-1.5, time 48.0 hrs; summary of the method: as §2
SGC-7901 [22] = experiment: Induction of apoptosis in human SGC-7901 cells assessed as downregulation of Bcl-2 level at 0.5 to 1.5 umol/L after 48 hrs Western blot analysis; format: functional, cell-based; details: dose micromol/L 0.5-1.5, time 48.0 hrs; summary of the method: as §2
SGC-7901 [23] = experiment: Induction of apoptosis in human SGC-7901 cells assessed as downregulation of c-IAP1 level at 0.5 to 1.5 umol/L after 48 hrs Western blot analysis; format: functional, cell-based; details: dose micromol/L 0.5-1.5, time 48.0 hrs; summary of the method: as §2
HGC-27 [24] = experiment: Cell cycle arrest at G2 phase in human HGC-27 cells assessed as downregulation of CDK1 level at 0.5 to 1.5 umol/L after 48 hrs by Western blot analysis; format: functional, cell-based; details: dose micromol/L 0.5-1.5, time 48.0 hrs; summary of the method: as §2
HGC-27 [25] = experiment: Anticancer activity against human HGC-27 cells assessed as cell growth at 0.5 to 1.5 umol/L after 48 hrs by MTT assay relative to control; format: functional; details: dose micromol/L 0.5-1.5

SMILES: COc1cc(N(Cc2nc3ccccc3[nH]2)S(=O)(=O)c2ccc(C)cc2)cc(OC)c1OC
- Activity (HGC-27 [1]): Dose-dependent effect
- IC50 (HGC-27 [1]; HGC-27, 48 h): 1.61 µM
- Activity (SGC-7901 [2]): Dose-dependent effect
- IC50 (SGC-7901 [2]; SGC-7901, 48 h): 2.3 µM
- Activity (MGC-803 [3]): Active
- Activity (HGC-27 [4]): Active
- Activity (SGC-7901 [5]): Active
- inhibition (HGC-27 [6]): Dose-dependent effect
- inhibition (HGC-27 [7]): Dose-dependent effect
- inhibition (MGC-803 [8]): Active
- inhibition (HGC-27 [9]): Active
- inhibition (MGC-803 [10]): Active
- inhibition (SGC-7901 [11]): Active
- fold change (FC) (MGC-803 [12]): <2
- Activity (SGC-7901 [13]): Active
- Activity (HGC-27 [14]): Active
- Activity (MGC-803 [15]): Active
- Activity (MGC-803 [16]): Active
- Activity (MGC-803 [17]): Active
- Activity (HGC-27 [18]): Active
- Activity (HGC-27 [19]): Active
- Activity (HGC-27 [20]): Active
- Activity (HGC-27 [21]): Active
- Activity (SGC-7901 [22]): Active
- Activity (SGC-7901 [23]): Active
- Activity (HGC-27 [24]): Active
- fold change (FC) (HGC-27 [25]): <2
